Data taken from ChEMBL document CHEMBL4304743, “Discovery of ( E)- N1-(3-Fluorophenyl)- N3-(3-(2-(pyridin-2-yl)vinyl)-1 H-indazol-6-yl)malonamide (CHMFL-KIT-033) as a Novel c-KIT T670I Mutant Selective Kinase Inhibitor for Gastrointestinal Stromal Tumors (GISTs)” (J Med Chem, 2019).
pEC50, pIC50: −log10 of the molar value. Calls of active or inactive are those of the source. The calls are words filed in the database; no cut-off is given here.

How the values were obtained:
[1] = AUC (0 to infinity) in Sprague-Dawley rat at 10 mg/kg, po measured after 5 to 720 mins by LC-tandem mass spectrometry analysis; type: ADME, organism-based; parameters: dose 10 mg/kg, route oral, time infinity; settings: in vivo
Procedure, shortened: (§1)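 Male Sprague-Dawley rats (190-210 g), fasted 12 h, randomized into two groups: 1 mg/kg i.v. or 10 mg/kg p.o., both formulated in 10% DMSO/90% of 5% glucose water. Blood sampled at 2-720 min (i.v.) or 5-720 min (p.o.). Plasma protein-precipitated with methanol, caffeine internal standard, LC-MS/MS. Noncompartmental analysis; triplicate, ±SD.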

[2] = Tmax in Sprague-Dawley rat at 10 mg/kg, po measured after 5 to 720 mins by LC-tandem mass spectrometry analysis; type: ADME, organism-based; settings: in vivo
Procedure, shortened: (§2)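 Male Sprague–Dawley rats (190-210 g), fasted 12 h, given 1 mg/kg i.v. or 10 mg/kg p.o. in DMSO/5% glucose water (1:9). Blood sampled at 2–720 min (i.v.) or 5–720 min (p.o.). Plasma proteins precipitated with methanol using caffeine internal standard, then LC-MS/MS. Noncompartmental analysis; F = AUC0-∞ ratio corrected for dose; triplicate ±SD.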

[3] = test system: Mast/stem cell growth factor receptor Kit (Homo sapiens), P10721 [UNDEFINED MUTATION]; assay: Inhibition of c-KIT 560 to 578 deletion/T670I double mutant in human GISTT1 cells assessed as reduction in AKT phosphorylation at S473 residue at 0.1 uM to 3 uM after 1 hr by Western blot analysis; type: cell-based
Mast/stem cell growth factor receptor Kit (Homo sapiens), P10721 [UNDEFINED MUTATION], sequence (P10721 whole entry, looked up, stated change not applied): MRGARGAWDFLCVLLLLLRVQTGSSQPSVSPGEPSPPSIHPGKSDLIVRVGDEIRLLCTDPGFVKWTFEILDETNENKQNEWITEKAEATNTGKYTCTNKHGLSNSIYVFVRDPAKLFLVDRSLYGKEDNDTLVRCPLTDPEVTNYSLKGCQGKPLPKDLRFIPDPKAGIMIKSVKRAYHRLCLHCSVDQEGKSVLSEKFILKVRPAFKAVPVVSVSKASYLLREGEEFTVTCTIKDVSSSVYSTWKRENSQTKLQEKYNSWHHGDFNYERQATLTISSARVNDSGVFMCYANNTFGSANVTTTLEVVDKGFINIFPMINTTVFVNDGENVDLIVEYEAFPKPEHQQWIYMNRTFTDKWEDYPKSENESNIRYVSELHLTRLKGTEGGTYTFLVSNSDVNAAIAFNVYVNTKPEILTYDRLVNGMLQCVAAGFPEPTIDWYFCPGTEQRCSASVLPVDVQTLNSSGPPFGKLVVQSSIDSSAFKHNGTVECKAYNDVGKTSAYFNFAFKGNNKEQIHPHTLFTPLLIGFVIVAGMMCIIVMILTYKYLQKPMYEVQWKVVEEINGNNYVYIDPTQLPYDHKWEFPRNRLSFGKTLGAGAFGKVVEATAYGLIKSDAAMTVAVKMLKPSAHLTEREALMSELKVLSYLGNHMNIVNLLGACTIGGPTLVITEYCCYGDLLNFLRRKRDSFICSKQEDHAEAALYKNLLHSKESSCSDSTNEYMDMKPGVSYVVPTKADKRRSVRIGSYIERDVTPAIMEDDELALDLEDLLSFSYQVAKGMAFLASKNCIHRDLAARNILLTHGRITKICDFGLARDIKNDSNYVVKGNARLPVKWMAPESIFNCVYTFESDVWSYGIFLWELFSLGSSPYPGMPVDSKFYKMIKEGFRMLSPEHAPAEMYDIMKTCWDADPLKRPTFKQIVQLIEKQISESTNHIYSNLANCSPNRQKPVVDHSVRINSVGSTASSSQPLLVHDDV
Procedure, shortened: (§3)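 Serial compound dilutions applied for 1 h to GIST-T1, GIST-T1-T670I (CRISPR/Cas9 T670I knock-in, clone confirmed by Sanger sequencing) or GIST-5R cells in DMEM with 10% FBS. Cells then lysed and phospho-proteins detected by standard Western blotting.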

[4] = AUC (0 to infinity) in mouse at 10 mg/kg, po measured after 5 to 720 mins by LC-tandem mass spectrometry analysis; type: ADME, organism-based; parameters: dose 10 mg/kg, route oral, time infinity; settings: in vivo
Procedure, shortened: (§4)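 Mice dosed 1 mg/kg i.v. or 10 mg/kg p.o.; plasma drug levels by LC-MS/MS, parameters by noncompartmental analysis; values not from triplicate testing.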

[5] = test system: Mast/stem cell growth factor receptor Kit (Homo sapiens), P10721 [D820E]; assay: Inhibition of TEL fused c-KIT D820E mutant (unknown origin) transfected in mouse BAF3 cells assessed as growth inhibition after 72 hrs by CCK8 assay; type: cell-based
Procedure, shortened: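 Tel-c-KIT-transformed BaF3 lines (IL-3 independent) kept in RPMI 1640 with 10% FBS, 2% L-glutamine and pen/strep. Cells at 1.5 to 5 × 10^4 cells/mL mixed with graded compound and incubated 72 h at 37 °C, 5% CO2. Viability by CCK-8 absorbance at 450 nm, normalized to DMSO. GI50 from dose–response fit.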

[6] = molecular target: Serine/threonine-protein kinase Nek1 (Homo sapiens) (UniProt Q96PY6); assay: Binding affinity to wild-type human partial length NEK1 (M1 to K278 residues) expressed in bacterial expression system assessed as enzyme remaining activity at 1 uM by Kinomescan assay relative to control
Serine/threonine-protein kinase Nek1 (Homo sapiens), sequence (Q96PY6 whole entry, the tested form may be a part): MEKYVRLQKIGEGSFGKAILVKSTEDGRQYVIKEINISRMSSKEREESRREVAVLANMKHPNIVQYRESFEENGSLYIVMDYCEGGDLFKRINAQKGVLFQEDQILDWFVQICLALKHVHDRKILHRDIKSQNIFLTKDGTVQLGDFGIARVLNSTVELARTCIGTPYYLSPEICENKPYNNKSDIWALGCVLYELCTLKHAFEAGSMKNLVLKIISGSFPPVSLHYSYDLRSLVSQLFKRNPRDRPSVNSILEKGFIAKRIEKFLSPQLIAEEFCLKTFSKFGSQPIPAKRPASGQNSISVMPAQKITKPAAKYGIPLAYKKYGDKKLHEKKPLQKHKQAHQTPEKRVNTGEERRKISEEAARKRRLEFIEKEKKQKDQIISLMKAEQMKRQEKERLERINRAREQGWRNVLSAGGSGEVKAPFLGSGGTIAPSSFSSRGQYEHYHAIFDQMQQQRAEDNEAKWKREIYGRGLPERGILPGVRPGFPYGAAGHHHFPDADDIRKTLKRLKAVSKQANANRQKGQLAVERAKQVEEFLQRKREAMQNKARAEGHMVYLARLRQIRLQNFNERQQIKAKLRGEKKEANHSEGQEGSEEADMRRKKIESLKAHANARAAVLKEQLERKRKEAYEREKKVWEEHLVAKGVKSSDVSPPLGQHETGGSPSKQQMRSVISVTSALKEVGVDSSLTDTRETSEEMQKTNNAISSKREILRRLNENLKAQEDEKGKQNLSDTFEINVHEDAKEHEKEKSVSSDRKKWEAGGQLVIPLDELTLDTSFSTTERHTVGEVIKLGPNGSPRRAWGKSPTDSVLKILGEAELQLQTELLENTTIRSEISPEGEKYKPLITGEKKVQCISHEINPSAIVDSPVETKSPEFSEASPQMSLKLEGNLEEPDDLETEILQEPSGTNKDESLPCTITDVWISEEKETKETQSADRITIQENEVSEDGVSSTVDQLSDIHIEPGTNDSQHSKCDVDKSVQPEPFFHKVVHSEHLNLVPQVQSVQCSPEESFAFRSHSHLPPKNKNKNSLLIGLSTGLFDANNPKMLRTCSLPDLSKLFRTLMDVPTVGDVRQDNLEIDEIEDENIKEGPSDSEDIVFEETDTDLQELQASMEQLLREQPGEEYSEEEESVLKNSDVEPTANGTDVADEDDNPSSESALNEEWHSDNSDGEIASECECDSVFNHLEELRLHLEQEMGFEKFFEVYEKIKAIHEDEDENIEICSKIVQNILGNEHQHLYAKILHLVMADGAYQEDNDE
Procedure, shortened: (§5)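 KINOMEscan competition binding panel of 468 kinases and mutants, compound at 1 μM; binding reported as percent of control.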

[7] = test system: Mast/stem cell growth factor receptor Kit (Homo sapiens), P10721 [UNDEFINED MUTATION]; assay: Inhibition of c-KIT 560 to 578 deletion mutant in human GISTT1 cells assessed as reduction in AKT phosphorylation at S473 residue at 0.1 uM to 3 uM after 1 hr by Western blot analysis; type: cell-based; procedure, shortened: as §3
[8] = Apparent clearance in mouse at 1 mg/kg, iv measured after 2 to 720 mins by LC-tandem mass spectrometry analysis; type: ADME, organism-based; settings: in vivo, read-out: CL(app) (converted); procedure, shortened: as §4
[9] = MRT (0 to infinity) in Sprague-Dawley rat at 10 mg/kg, po measured after 5 to 720 mins by LC-tandem mass spectrometry analysis; type: ADME, organism-based; settings: in vivo; procedure, shortened: as §2
[10] = molecular target: Mast/stem cell growth factor receptor Kit (Homo sapiens, UniProt P10721); assay: Inhibition of TEL fused wild type c-KIT (unknown origin) transfected in mouse BaF3 cells assessed as reduction in phosphorylation at Y703 residue after 2 hrs by Western blot analysis; type: cell-based
[11] = test system: Mast/stem cell growth factor receptor Kit (Homo sapiens), P10721 [UNDEFINED MUTATION]; assay: Inhibition of c-KIT 560 to 578 deletion mutant in human GISTT1 cells assessed as reduction in S6 phosphorylation at S235/S236 residue at 0.1 uM to 3 uM after 1 hr by Western blot analysis; type: cell-based; procedure, shortened: as §3
[12] = Drug level in plasma of nude mouse xenograted with human GIST5R cells at 100 mg/kg, po administered as single dose and measured at 30 mins; type: ADME, organism-based; settings: in vivo, 0.5 h
Procedure, shortened: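 GIST-5R xenograft nu/nu mice given a single 100 mg/kg oral dose; plasma drug concentration followed over a time course alongside tumor p-c-KIT, p-ERK and p-AKT.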

[13] = Apparent volume of distribution in Sprague-Dawley rat at 10 mg/kg, po measured after 5 to 720 mins by LC-tandem mass spectrometry analysis; type: ADME, organism-based; settings: in vivo; procedure, shortened: as §1
[14] = molecular target: Serine/threonine-protein kinase PAK 2 (Homo sapiens, UniProt Q13177); assay: Binding affinity to wild-type human partial length PAK2 (P151 to R525 residues) expressed in bacterial expression system assessed as enzyme remaining activity at 1 uM by Kinomescan assay relative to control; procedure, shortened: as §5
[15] = molecular target: Platelet-derived growth factor receptor beta (Homo sapiens, UniProt P09619); assay: Inhibition of wild-type human partial length PDGFRB (V582 to Y1009 residues) expressed in bacterial expression system after 1 hr by Z-LYTE assay
Platelet-derived growth factor receptor beta, sequence (P09619 whole entry, the tested form may be a part): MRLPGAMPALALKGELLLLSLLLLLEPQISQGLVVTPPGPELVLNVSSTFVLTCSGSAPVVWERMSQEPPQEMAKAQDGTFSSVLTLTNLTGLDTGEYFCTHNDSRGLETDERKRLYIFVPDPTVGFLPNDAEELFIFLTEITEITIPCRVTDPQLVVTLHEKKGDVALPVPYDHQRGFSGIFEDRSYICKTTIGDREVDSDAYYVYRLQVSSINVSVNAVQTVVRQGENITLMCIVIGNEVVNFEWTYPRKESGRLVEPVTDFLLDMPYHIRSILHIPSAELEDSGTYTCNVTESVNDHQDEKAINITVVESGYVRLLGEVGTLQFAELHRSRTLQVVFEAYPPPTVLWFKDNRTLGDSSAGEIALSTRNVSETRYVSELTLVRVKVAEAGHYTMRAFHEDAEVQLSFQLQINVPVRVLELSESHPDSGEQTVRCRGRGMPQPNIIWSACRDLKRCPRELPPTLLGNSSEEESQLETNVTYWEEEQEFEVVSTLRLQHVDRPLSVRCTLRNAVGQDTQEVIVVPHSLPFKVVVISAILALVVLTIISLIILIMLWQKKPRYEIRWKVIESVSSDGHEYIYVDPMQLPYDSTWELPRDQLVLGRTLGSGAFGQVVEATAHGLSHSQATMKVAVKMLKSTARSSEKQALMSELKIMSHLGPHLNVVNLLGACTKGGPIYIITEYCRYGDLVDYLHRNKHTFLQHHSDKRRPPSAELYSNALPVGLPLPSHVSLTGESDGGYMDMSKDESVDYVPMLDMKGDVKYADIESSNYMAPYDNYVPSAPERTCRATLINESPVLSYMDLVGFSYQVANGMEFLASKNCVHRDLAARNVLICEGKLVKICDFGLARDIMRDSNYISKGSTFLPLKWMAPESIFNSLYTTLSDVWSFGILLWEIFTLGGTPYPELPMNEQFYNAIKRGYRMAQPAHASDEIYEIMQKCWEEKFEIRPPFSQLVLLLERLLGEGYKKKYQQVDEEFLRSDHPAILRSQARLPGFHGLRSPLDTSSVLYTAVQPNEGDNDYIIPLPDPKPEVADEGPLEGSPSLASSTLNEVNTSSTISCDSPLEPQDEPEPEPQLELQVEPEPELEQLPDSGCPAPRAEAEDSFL

GISTT1 = assay: Induction of apoptosis in human GISTT1 cells harboring c-KIT 560 to 578 deletion/T670I double mutant assessed as increase in cleaved PARP level after 24 hrs by Western blot analysis; type: functional, cell-based
Procedure, shortened: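 GIST-T1-T670I cells grown in DMEM with 10% FBS, exposed to serially diluted compound for 24 h. Apoptosis read by Western blot with PARP and GAPDH antibodies.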

[16] = molecular target: Casein kinase I isoform alpha (Homo sapiens, UniProt P48729); assay: Binding affinity to wild-type human partial length CSNK1A1 (M1 to L301 residues) expressed in mammalian expression system assessed as enzyme remaining activity at 1 uM by Kinomescan assay relative to control; procedure, shortened: as §5
Casein kinase I isoform alpha, sequence (P48729 2-337 limits assumed): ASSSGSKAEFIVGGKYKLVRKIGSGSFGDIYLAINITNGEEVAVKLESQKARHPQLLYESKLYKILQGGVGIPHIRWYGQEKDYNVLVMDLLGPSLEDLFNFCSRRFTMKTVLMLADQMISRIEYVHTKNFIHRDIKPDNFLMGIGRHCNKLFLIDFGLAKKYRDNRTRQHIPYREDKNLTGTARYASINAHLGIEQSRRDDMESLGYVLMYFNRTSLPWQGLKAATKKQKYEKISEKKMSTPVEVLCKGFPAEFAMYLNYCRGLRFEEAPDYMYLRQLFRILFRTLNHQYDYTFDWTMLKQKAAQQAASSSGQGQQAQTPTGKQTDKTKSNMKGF

Mus musculus = assay: Inhibition of AKT phosphorylation at […] residue in tumor of human GIST5R cells xenografted in nude mouse at 100 mg/kg, po administered as single dose and measured at 2 hrs; type: functional, organism-based
Procedure, shortened: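 Female nu/nu mice bearing subcutaneous GIST-5R tumors (cells in Matrigel, right flank) given one oral dose of 100 mg/kg in 0.5% methylcellulose/0.4% Tween80. Tumors collected over a 2 h time course. p-c-KIT, p-ERK and p-AKT measured alongside plasma drug levels.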

[17] = molecular target: Serine/threonine-protein kinase 25 (Homo sapiens, UniProt O00506); assay: Binding affinity to wild-type human partial length STK25 (V14 to H295 residues) expressed in bacterial expression system assessed as enzyme remaining activity at 1 uM by Kinomescan assay relative to control; procedure, shortened: as §5
[18] = molecular target: Serine/threonine-protein kinase Nek1 (Homo sapiens, UniProt Q96PY6); assay: Inhibition of wild-type human partial length NEK1 (M1 to K278 residues) expressed in bacterial expression system after 1 hr by Z-LYTE assay
Serine/threonine-protein kinase Nek1, sequence (Q96PY6 whole entry, the tested form may be a part): as the sequence (Q96PY6 whole entry, the tested form may be a part) above

O=C(CC(=O)Nc1ccc2c(/C=C/c3ccccn3)n[nH]c2c1)Nc1cccc(F)c1
AUC(0-inf) [1]: 809 ng·h/mL | Tmax [2]: 1.7 h | inhibition [3]: Active | AUC(0-inf) [4]: 1480 ng·h/mL | GI50 [5]: 868 nM | Activity [6]: 0% | inhibition [7]: Active | clearance [8]: 18.3 mL/min/kg | MRT inf [9]: 5.4 h | pEC50 [10]: < 6.00 | inhibition [11]: Active | Drug uptake [12]: Active | Vz [13]: 86.8 L/kg | Activity [14]: 0.1% | pIC50 [15]: 5.68 | Activity (GISTT1): Dose-dependent effect | Activity [16]: 0.2% | inhibition (Mus musculus): Active | Activity [17]: 0% | pIC50 [18]: < 5.00
